# Source: ChEMBL document CHEMBL3044828, “Synthesis of 1-acyl-3-isopropenylbenzimidazolone derivatives and their activity against Botrytis cinerea” (J Agric Food Chem, 2010)
# Test system: Botrytis cinerea
# Assay: Fungicidal activity against Botryotinia fuckeliana assessed as inhibition of spore germination at 25 degC after 6 hr by microscopic analysis
# Type: functional, organism-based
# Summary of the method: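 B. cinerea strain from a university plant disease institute, grown 2 weeks at 20 °C on PDA; conidia scraped into sterile water, filtered through cheesecloth, suspended in 0.1% Tween 20 and adjusted to 1.0 × 10⁶ spores/mL. Samples taken up in methanol and diluted in sterile water to a concentration series (methanol <1% final); 1% methanol control. 10 μL spore–sample aliquots on glass slides in triplicate, moist chamber, germination scored microscopically.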
row,SMILES,IC50 [µg/mL]
1,C=C(C)n1c(=O)n(C(=O)COc2ccccc2)c2ccccc21,303
2,C=CC(=O)n1c(=O)n(C(=C)C)c2ccccc21,32.2
3,C=C(C)n1c(=O)n(C(=O)c2ccc(Cl)cc2)c2ccccc21,66.8
4,C=C(C)n1c(=O)n(C(=O)C(C)C)c2ccccc21,134
5,C=C(C)n1c(=O)n(C(=O)Cc2ccc(OC)cc2)c2ccccc21,118
6,C=C(C)n1c(=O)n(C(=O)COc2ccc(Cl)cc2)c2ccccc21,108
7,C=C(C)n1c(=O)n(C(=O)C(CC)CC)c2ccccc21,277
8,C=C(C)n1c(=O)n(C(=O)c2ccco2)c2ccccc21,104
9,C=C(C)n1c(=O)n(C(=O)C(CC)c2ccccc2)c2ccccc21 (configuration not stated),186
10,C=C(C)n1c(=O)n(C(=O)c2ccccc2Cl)c2ccccc21,17.2
11,C=C(C)n1c(=O)n(C(=O)CCC)c2ccccc21,> 500
12,C=C(C)n1c(=O)n(C(=O)CCc2ccccc2)c2ccccc21,126
13,C=C(C)n1c(=O)n(C(=O)c2ccncc2)c2ccccc21,152
14,C=C(C)n1c(=O)n(C(=O)CCC(C)C)c2ccccc21,335
15,C=C(C)n1c(=O)n(C(=O)c2ccc([N+](=O)[O-])cc2)c2ccccc21,93.3
16,Cc1cc(C)nc(Nc2ccccc2)n1 [PYRIMETHANIL],209
17,C=C(C)n1c(=O)n(C(=O)Cc2ccccc2)c2ccccc21,168
18,C=C(C)n1c(=O)n(C(=O)Cc2ccc3ccccc3c2)c2ccccc21,> 500
19,C=C(C)n1c(=O)n(C(=O)CCCCC)c2ccccc21,129
20,C=C(C)n1c(=O)n(C(C)=O)c2ccccc21,> 500
21,C=C(C)n1c(=O)n(C(=O)CCCC)c2ccccc21,254
22,C=C(C)n1c(=O)n(C(=O)Cc2ccc(Cl)cc2)c2ccccc21,17.3
23,C=C(C)C(=O)n1c(=O)n(C(=C)C)c2ccccc21,64
24,C=C(C)n1c(=O)n(C(=O)c2ccccc2[N+](=O)[O-])c2ccccc21,442
25,C=C(C)n1c(=O)n(C(=O)c2ccccc2)c2ccccc21,81.9
26,C=C(C)n1c(=O)n(C(=O)CC)c2ccccc21,> 500
27,C=C(C)n1c(=O)n(C(=O)CCCc2c[nH]c3ccccc23)c2ccccc21,302
